An excerpt weighted towards active compounds, which were near 1.6% of everything screened.
FLuc stim CS: firefly luciferase counter-screen for stimulation assays; P08659; ATPlite luciferase biochemical, luminescence, 10 min; 0 = ATP-free wells, 1 = DMSO control; activation factor at 10 µM; 200,000 tested, under 10 active; AID 1027;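 active means luciferase activation factor, scaled between plate controls, of at least 2 with compound at 10 µM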
Target sequence (P08659 whole entry, looked up): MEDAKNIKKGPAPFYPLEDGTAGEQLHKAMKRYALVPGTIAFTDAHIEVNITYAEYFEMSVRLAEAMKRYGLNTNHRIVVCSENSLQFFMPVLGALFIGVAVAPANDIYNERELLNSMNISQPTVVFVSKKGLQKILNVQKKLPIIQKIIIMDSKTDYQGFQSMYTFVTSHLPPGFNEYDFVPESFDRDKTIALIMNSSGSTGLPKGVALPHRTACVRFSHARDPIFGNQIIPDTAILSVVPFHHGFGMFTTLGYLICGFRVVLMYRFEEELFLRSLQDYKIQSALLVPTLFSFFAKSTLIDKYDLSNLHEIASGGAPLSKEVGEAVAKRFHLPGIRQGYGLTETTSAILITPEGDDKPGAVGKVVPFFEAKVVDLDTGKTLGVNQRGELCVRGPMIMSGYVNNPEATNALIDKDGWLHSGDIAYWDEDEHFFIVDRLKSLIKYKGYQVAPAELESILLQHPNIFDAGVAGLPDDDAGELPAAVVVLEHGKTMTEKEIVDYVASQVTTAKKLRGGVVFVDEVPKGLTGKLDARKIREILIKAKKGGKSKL
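Material: Luciferase/luciferin reagent mix; Doses: test compounds dosed from 2 mM stocks in 100% DMSO; Schedule: 10 min incubation after luciferase reagent addition, room temperature; Measured by: luminescence from luciferase reaction; Read-out: luminescence gain marking luciferase activators.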
PPC-1+TRAIL kill: compounds killing PPC-1 cancer cells with TRAIL present (potentiator screen, no TRAIL-free arm); PPC-1 cells + TRAIL, ATPLite viability luminescence; hit rate 0.41% among 220,000; cell killing (% activity), % at 4 µM or 5 µM;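 active means cell killing above 50% in the first pass at 4 µM, then a duplicate retest at 5 µM averaging 50% or more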
C8 TRAIL sens: caspase-8 TRAIL sensitization | NB7+C8 cells + TRAIL, ATPlite viability luminescence | inhibition (viability loss, TRAIL sensitization), % at 10 µM | hit rate 1% among 360,000;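 active means compounds causing at least 50% loss of cell viability in the single-dose screen, relative to plate controls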
FLuc inhib CS: counter-screen for luciferase assay inhibitors: firefly luciferase inhibition; inhibition, % at 10 µM; hit rate 1.5% among 200,000; AID 1006; ATPLite firefly luciferase biochemical luminescence, 10 min;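 active means inhibition above about 50% when tested at 10 µM, limit read from the data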
Of the large screens only hits and unclear results are named; the others gave an inactive call.

NS(=O)(=O)c1ccc(CCNC(=O)COC(=O)c2ccc([N+](=O)[O-])o2)cc1	none (no result: FLuc stim CS, PPC-1+TRAIL kill, FLuc inhib CS)
CC1(C(=O)N/N=C/c2c(F)c(F)c(F)c(F)c2F)CC1(Cl)Cl (configuration not stated)	C8 TRAIL sens 77 (no result: FLuc stim CS, PPC-1+TRAIL kill, FLuc inhib CS)
O=C(Cc1ccsc1)Nc1ccc(S(=O)(=O)C(F)F)cc1	none
CCc1ccccc1NC(=S)N1CCCCCC1	none (no result: FLuc stim CS, PPC-1+TRAIL kill, FLuc inhib CS)
COc1ccc(CN(C(=O)CSc2nnc(-c3ccccc3C)o2)c2ccc(F)cc2)cc1	C8 TRAIL sens 95
O=C(CSc1nnc(NC(=O)c2c(F)cccc2F)s1)Nc1ccc(F)cc1	none (no result: PPC-1+TRAIL kill)
O=C(N/C(=C/c1ccc(Cl)cc1)c1nc2ccccc2[nH]1)c1ccco1	none
N/C(=N/O)c1nc(N2CCCC2)nc(N(c2ccccc2)c2ccccc2)n1	C8 TRAIL sens 59
NS(=O)(=O)c1ccc(CNC(=O)CCSCCC(=O)NCc2ccc(S(N)(=O)=O)cc2)cc1	none
Cc1ccc(C(=O)N2CCN(c3ncccn3)CC2)cc1S(=O)(=O)N1CCCCC1	none
Cc1nc(-c2ccc(NC(=O)/C=C\C(=O)O)cc2)cs1	none
COc1cc(SC)ccc1C(=O)Nc1cccc(C)n1	FLuc inhib CS 69.5 (no result: PPC-1+TRAIL kill)
COCCNC(=O)c1onc(CSc2ccccc2F)c1C(=O)O	PPC-1+TRAIL kill 55
Cc1cc(C)c2sc(N(CCCN(C)C)C(=O)c3ccc(S(=O)(=O)N4CCCc5ccccc54)cc3)nc2c1	C8 TRAIL sens 74.4 (no result: FLuc stim CS, PPC-1+TRAIL kill, FLuc inhib CS)
CCSc1ccc(-c2cc(NC=O)c3ncc(-c4cccc(C(=O)NCCN(C)C)c4)n3c2)cc1	C8 TRAIL sens 79 (no result: FLuc stim CS, PPC-1+TRAIL kill, FLuc inhib CS)
N#Cc1ccc(-c2nc3ccc(Br)cn3c2Cc2ccccc2)cc1	none (no result: FLuc stim CS, PPC-1+TRAIL kill, FLuc inhib CS)
CC(C)CN(C(=O)CSc1nc2ccccc2o1)c1c(N)n(Cc2ccccc2)c(=O)[nH]c1=O	none (no result: FLuc stim CS, PPC-1+TRAIL kill, FLuc inhib CS)
COc1ccc2sc(N(CCCN(C)C)C(=O)c3ccc(S(=O)(=O)N4CCc5ccccc5C4)cc3)nc2c1	C8 TRAIL sens 93.1 (no result: FLuc stim CS, PPC-1+TRAIL kill, FLuc inhib CS)
CC(=O)c1cccc(NC(=O)CSc2ccc(-c3ccc4c(c3)OCO4)nn2)c1	C8 TRAIL sens 63.9
CCOC(=O)c1c2c(n(C)c1C)C(=O)C(=O)c1ccc(Br)cc1-2	C8 TRAIL sens 96.6 (no result: FLuc stim CS, PPC-1+TRAIL kill, FLuc inhib CS)
O=c1[nH]nc(Sc2ccccc2)c(=S)[nH]1	none (no result: FLuc stim CS, PPC-1+TRAIL kill, FLuc inhib CS)
Cc1ccc(-c2csc(NC(=O)CSc3nnc4c(n3)[nH]c3ccccc34)n2)cc1	C8 TRAIL sens 51.5
COc1ccccc1/C=C/C(=O)OCC(=O)Nc1c(C)nn(-c2ccccc2)c1C	none (no result: FLuc stim CS, PPC-1+TRAIL kill, FLuc inhib CS)
O=C1C=C(c2ccc(Cl)c(C(F)(F)F)c2)C[C@@H](c2ccc3c(c2)OCO3)C1	none (no result: FLuc stim CS, PPC-1+TRAIL kill, FLuc inhib CS)
COc1ccc2[nH]c3c(NCCC4=CCCCC4)ncnc3c2c1	C8 TRAIL sens 54 (no result: PPC-1+TRAIL kill)
O=c1c([N+](=O)[O-])cn(Cc2ccccc2)c(=O)n1Cc1ccccc1	none (no result: FLuc stim CS, PPC-1+TRAIL kill, FLuc inhib CS)
CCN(CC)S(=O)(=O)c1ccc(NC(=O)Nc2cccc(C(F)(F)F)c2)cc1	C8 TRAIL sens 68.7
NC(Cc1ccc(C(F)(F)F)cc1)c1csc(NC(=O)Nc2ccccc2)n1 (configuration not stated)	none (no result: FLuc stim CS, PPC-1+TRAIL kill, FLuc inhib CS)
COc1cc(C)ccc1S(=O)(=O)NC(=O)C1(C)CCN1C(=O)c1ccc(C(F)(F)F)nc1C (configuration not stated)	none (no result: FLuc stim CS, PPC-1+TRAIL kill, FLuc inhib CS)
CCO/C(=C/c1sc2ccc(OC)cc2[n+]1CCCS(=O)(=O)[O-])CC	none
CCc1nc2c(OCCn3cccc3)cccn2c1N(C)C(=O)c1ccccc1F	none (no result: FLuc stim CS, PPC-1+TRAIL kill, FLuc inhib CS)
CCOc1ccc(/C=N/NC(=O)c2ccccc2NC(=O)c2ccc(OC)cc2)cc1	C8 TRAIL sens 76, FLuc inhib CS 94
O=C(CN1C(=O)NC2(CCCC2)C1=O)N1CCN(c2ccc(C(F)(F)F)cc2[N+](=O)[O-])CC1	none (no result: FLuc stim CS, PPC-1+TRAIL kill, FLuc inhib CS)
O=C(COC(=O)c1cccnc1Cl)c1ccccc1	FLuc inhib CS 59
COc1ccc(-c2nn(-c3ccccc3)cc2C(=O)Nc2ccc(C(=O)O)cc2)cc1OC	none (no result: FLuc stim CS, PPC-1+TRAIL kill, FLuc inhib CS)
CCOC(=O)c1c(C)nc2c(c1-c1cc(OC)c(OC)c(OC)c1)C(=O)c1ccccc1-2	C8 TRAIL sens 66
N/C(=N\OC(=O)c1ccccc1Cl)c1ccc(Cl)cc1	C8 TRAIL sens 83, FLuc inhib CS 56
CCCCCCCCCCCCCCCC[N+](C)(C)Cc1ccc(F)cc1	C8 TRAIL sens 54 (no result: FLuc stim CS, PPC-1+TRAIL kill, FLuc inhib CS)
O=C1NC(=S)N/C1=C\c1ccc(N2CCOCC2)cc1	FLuc inhib CS 78

Compound activity as filed in PubChem BioAssay.
